According to ChEMBL document CHEMBL1914386, “Neopetrosiquinones A and B, sesquiterpene benzoquinones isolated from the deep-water sponge Neopetrosia cf. proxima” (Bioorg Med Chem, 2011):
The source made the active and inactive calls. No cut-off for these calls is given here.

Tests used:
[1] = test system: Trypanosoma cruzi; test: Antitrypanosomal activity against Trypanosoma cruzi Tulahuen assessed as parasite growth after 10 days by nephelometry; format: functional; conditions: 240 h
[2] = test system: PANC-1; test: Cytotoxicity against human PANC1 cells after 48 hrs by MTT assay; format: functional, cell-based; conditions: PANC-1, 48 h
In short: (§1)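 Proliferation of human tumour lines obtained from ATCC: A549 lung adenocarcinoma (CCL-185), PANC-1 pancreatic (CRL-1469), AsPC-1 pancreatic (CRL-1682) and DLD-1 colorectal adenocarcinoma. The assay was run by a protocol described earlier.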

[3] = test system: A549; test: Cytotoxicity against human A549 cells after 48 hrs by MTT assay; format: functional, cell-based; conditions: A549, 48 h; in short: as §1
[4] = test system: ASPC1; test: Cytotoxicity against human AsPC1 cells after 48 hrs by MTT assay; format: functional, cell-based; conditions: ASPC1, 48 h; in short: as §1
[5] = test system: DLD-1; test: Cytotoxicity against human DLD1 cells after 48 hrs by MTT assay; format: functional, cell-based; conditions: DLD-1, 48 h; in short: as §1
[6] = Cytotoxicity against human NCI-ADR-RES cells after 48 hrs by MTT assay; format: functional, cell-based
[7] = target: TCF4/beta-catenin (Homo sapiens) (UniProt P35222+Q9NQB0); test: Inhibition of GST-tagged T cell factor4/[…] interaction assessed as reduction in alkaline phosphatase level; format: cell-based

SMILES	GI50 [1] [nM]	IC50 [2] [µM]	IC50 [3] [µM]	IC50 [4] [µM]	IC50 [5] [µM]	IC50 [6] [µM]	inhibition [7]
CC1(C)CCC[C@@]2(C)c3cc4c(cc3CC[C@H]12)C(=O)C=CC4=O [CYCLOZONARONE]	700						
C[C@]1(CO)CCC[C@]2(C)c3cc4c(cc3C=C[C@@H]12)C(=O)C=CC4=O		13.8	> 15.5	> 15.5	9.8	> 15.5	
C[C@]1(C=O)CCC[C@]2(C)c3cc4c(cc3C(=O)C[C@@H]12)C(=O)C=CC4=O		6.1	> 14.8	6.1	3.7	> 14.8	
C[C@@]12CCC(=O)c3coc(c31)C(=O)c1cc3c(cc12)C(=O)C=CC3=O							inactive
